# High-throughput results: PubChem BioAssay, several laboratories
# A selection: hits, their analogues and other compounds. The true share with any hit is near 4.1%.
# KCC2 mod: KCC2 (human) Cl- transport modulation | KCC2 cells, thallium flux FluoZin-2 fluorescence | B-score of Tl+ flux slope (higher = more flux/activation; lower = inhibition) at 10 µM | hit rate 2.2% among 190,000;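 active means thallium flux slope and its plate-corrected score both differing from the plate sample mean at a set confidence after two filtering rounds, in either direction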;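 further: slope of fluorescence scaled to starting intensity during 10 to 20 s after thallium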
# hERG rescue: hERG (human) protection from proarrhythmic block. AID 1511. CHO-hERG, FluxOR thallium flux, dofetilide IC70 present. Q12809. activation (rescue from dofetilide block), less the hit threshold, % at 10 µM. hit rate 0.51% among 310,000;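 active means activation above the mean of controls blocked by dofetilide plus 5 SD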;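 further: thallium influx through hERG after potassium depolarization seen as dye fluorescence rise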
# KCNQ1 block: inhibitors of human KCNQ1 potassium channel; hit rate 1.3% among 310,000; P51787; CHO-K1 KCNQ1, FluxOR thallium flux fluorescence; active compounds read high; B-score at 10 µM;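 active means compounds whose thallium flux B-score, printed positive for inhibition, exceeds three library SD while starting fluorescence stays within three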;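 further: channel opened by potassium depolarization with thallium stimulus after 20 min compound exposure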
# KCNQ1 act: potentiates or activates the human KCNQ1 potassium channel | B-score at 10 µM | hit rate 0.35% among 310,000 | CHO-K1 KCNQ1, thallium flux FluxOR fluorescence; active compounds read high;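 active means fluorescence ratio B-score, a plate-corrected score, at least three library SD, with initial intensity B-score within 5 SD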
#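 Assay system: CHO-K1 cells stably expressing KCNQ1; Medium: assay buffer with matched DMSO; Also added: K+/Tl+ depolarizing stimulus; Dosing: single dose; Timing: dye 90 min, compound 20 min, room temperature; Measured by: kinetic FluxOR thallium fluorescence, 10-s 1-Hz baseline, 110-s post-stimulus read; Read-out: peak-minus-minimum fluorescence over initial fluorescence, negative-control normalized, B-scored.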
# KCNK9 inh: human KCNK9 channel inhibition. Q9NPC2. HEK293 KCNK9, FluxOR thallium flux fluorescence; active compounds read low. B-score at 10 µM. hit rate 1.2% among 310,000;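 active means ratio B-score over 3 SD below the library mean, with starting fluorescence within 5 SD of its mean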;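 further: negative B-score means less thallium flux so channel inhibition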
# Target sequence (Q9NPC2 whole entry, looked up): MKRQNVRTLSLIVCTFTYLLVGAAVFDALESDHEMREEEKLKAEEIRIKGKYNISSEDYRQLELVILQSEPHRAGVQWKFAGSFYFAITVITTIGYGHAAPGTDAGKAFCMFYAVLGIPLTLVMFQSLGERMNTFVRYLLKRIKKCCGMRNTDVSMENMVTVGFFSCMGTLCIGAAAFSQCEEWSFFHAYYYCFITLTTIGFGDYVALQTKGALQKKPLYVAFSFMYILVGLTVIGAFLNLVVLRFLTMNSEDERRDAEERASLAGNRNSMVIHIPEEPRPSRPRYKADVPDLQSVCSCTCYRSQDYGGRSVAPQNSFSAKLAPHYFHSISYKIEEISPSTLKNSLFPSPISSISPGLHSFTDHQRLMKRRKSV
# KCNK3 inh: human KCNK3 channel inhibition, primary screen; O14649; CHO-KCNK3 thallium flux, FluxOR fluorescence; active compounds read low; B-score at 10 µM; hit rate 0.84% among 340,000; AID 602410;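 active means B-score under library mean minus 4 SD, starting fluorescence ratio at most library mean plus 5 SD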;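 further: more negative B-score means stronger inhibition of thallium flux through KCNK3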
# KCNQ1 block val: confirmation of human KCNQ1 potassium channel inhibitors; inhibition, % at 10 µM; hit rate 93% among 1,600; AID 588353; shares compounds with KCNQ1 block; KCNQ1 cell line, FluxOR thallium flux fluorescence;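 active means primary screen active, with duplicate mean exceeding buffer control mean plus 3 SD of buffer wells, cut at about 28% in these data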;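 further: 0% = buffer control ratio and 100% = XE991 inhibitor control ratio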
# CHO KCNQ1 ctr: counter-screen for KCNQ1 inhibitors: effect in parental CHO cells; shares compounds with KCNQ1 block; parental CHO-K1, FluxOR thallium flux fluorescence ratio; active compounds read low; zero means no signal rise above baseline; fluorescence ratio (Tl flux) at 10 µM; hit rate 21% among 1,600;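 active means mean of duplicate thallium-flux fluorescence ratios in parental host cells more than 5 SD below the buffer control mean, cut at about 0.38 in these data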;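 further: ratio is peak minus minimum fluorescence divided by baseline fluorescence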
# KCNQ1 ephys val: human KCNQ1 inhibition validated by electrophysiology. shares compounds with KCNQ1 block. KCNQ1-CHO cells, automated patch clamp current. calls only at 10 µM. hit rate 20% among 490. AID 624120;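 active means KCNQ1 current drop exceeding 3 SD of negative control wells, seen in both duplicate runs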;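 further: steady state current during a 2 s step from -80 to +40 mV; negative values mean current inhibition and positive values mean potentiation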
# KCNQ2 inh: rat KCNQ2 inhibition in KCNQ1 inhibitor specificity screen. hit rate 71% among 1,600. inhibition, % at 10 µM. shares compounds with KCNQ1 block. KCNQ2 cells, FluxOR thallium flux fluorescence;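 active means mean percent inhibition of the KCNQ2 thallium signal more than 5 SD above the buffer-only control wells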;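 further: KCNQ2 expressed in CHO cells; 0% = buffer control wells and 100% = XE-991 inhibitor control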
# KCNQ1 KCNE1 spec: KCNQ1 inhibitor that also blocks human KCNQ1/KCNE1 channel | hit rate 77% among 1,600 | shares compounds with KCNQ1 block | AID 652147 | inhibition, % at 10 µM | KCNQ1/KCNE1 cells, FluxOR thallium flux fluorescence;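 active means mean percent inhibition of duplicate wells above the buffer-only control mean plus 3 SD of those controls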;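 further: 0% = buffer only wells and 100% = XE-991 inhibitor control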
# * hit, by the source's call; i = inactive; x = no result given; + = active, no number.
SMILES,KCC2 mod,hERG rescue,KCNQ1 block,KCNQ1 act,KCNK9 inh,KCNK3 inh,KCNQ1 block val,CHO KCNQ1 ctr,KCNQ2 inh,KCNQ1 KCNE1 spec,others
O=C(CSc1nc2ccccc2c(=O)n1NC(=O)c1ccccc1)c1ccc(Cl)cc1,x,-16,i,i,i,i,x,x,x,x,
O=C(COc1ccc(Nc2ccccc2)cc1)Nc1ccncc1,x,-21,8*,i,i,i,94*,0.54,i,i,
COc1ccc(S(=O)(=O)Nc2cc(Sc3ncn[nH]3)c(O)c3ccccc23)cc1,-1.6,x,x,x,x,x,x,x,x,x,
COc1ccc(C2c3ccsc3CCN2C(=O)C(C)(C)C)cc1 (stereo not drawn),-2.7,-14,8*,i,i,i,116*,0.37*,82%*,152%*,
CCN(CC)CCN(C(=O)c1ccc2c(c1)OCCO2)c1nc2cc3c(cc2s1)OCO3,x,-14,7*,i,i,i,50*,0.47,81%*,84%*,
COCCN(C(=O)c1ccc2ccccc2c1)c1c(N)n(Cc2ccccc2)c(=O)[nH]c1=O,0.49,-6,i,i,i,i,x,x,x,x,
CCCCNC(=O)c1onc(CSc2ccccc2)c1C(=O)O,0.22,-11,i,i,i,i,x,x,x,x,
Nc1ccc2nc3c(=O)n(C4CCCCC4)c(=O)[nH]c3nc2c1,i,-50,24*,i,i,i,+,0.1*,i,i,
CN(C(=O)c1ccc(NC(=O)Cc2cccc(NC(=O)C3CCN(C(=O)CCc4ccccc4)CC3)c2)cc1)C1CCCC1,x,x,x,x,x,i,x,x,x,x,
CCCn1c(=O)c(C(=O)NCCc2ccc(OC)cc2)c(O)c2ccccc21,x,-1,9*,i,i,i,93*,0.48,91%*,77%*,KCNQ1 ephys val=i
Cc1cccc(N2C(=O)c3cccc4c(N(C)CCO)ccc(c34)C2=O)c1,i,-17,7*,i,i,i,122*,0.25*,i,i,
COc1ccc(NC(=O)/C(C#N)=C/c2ccc(Br)o2)cc1,x,-9,i,i,i,i,x,x,x,x,
O=C(COc1ccc(Cl)cc1)N(Cc1ccco1)C1CCS(=O)(=O)C1 (stereo not drawn),0.1,-12,i,i,i,i,x,x,x,x,
Cc1ccc(C)c(S(=O)(=O)NCc2ccc(C(=O)N3CCC(Cc4ccccc4)CC3)cc2)c1,0.1,-10,7*,i,i,i,77*,0.44,92%*,95%*,
CNC(=S)N1CCn2cccc2C1c1ccc(F)cc1 (stereo not drawn),-0.22,-20,i,i,i,i,x,x,x,x,
CCCCCCN1C(=O)CC(NC(=O)OCC2c3ccccc3-c3ccccc32)C/C=C\C1C(C)C (stereo not drawn),x,x,x,x,x,i,x,x,x,x,
O=C(CSc1nnc(-c2ccc(C(F)(F)F)cn2)s1)c1ccc(Cl)cc1,0.9,-7,i,i,i,i,x,x,x,x,
CCCCOc1ccc(/C=N/NC(=S)Nc2cc(C)ccc2C)cc1,-0.074,-9,i,i,i,i,x,x,x,x,
CCOC(=O)C1CCN(c2ncnc3c2oc2ccc(Cl)cc23)CC1,x,-14,7*,i,i,i,62*,0.55,94%*,i,
CC(C)CCOc1cccc(OCC(=O)Nc2ccncc2)c1,x,-14,12*,i,i,i,106*,0.45,i,40%*,KCNQ1 ephys val=i
FC(F)(F)c1cccc(-c2nc3nc(Cl)c(Cl)nc3[nH]2)c1,-2.2,-15,8*,i,i,i,52*,0.54,i,i,
CCC(c1nnc(SCC(=O)N2CC(=O)Nc3ccccc32)n1Cc1ccccc1)N(C)C (stereo not drawn),0.17,-9,i,i,i,i,x,x,x,x,
CCOC(=O)C1CCN(c2ncnc3c2c(-c2ccccc2)cn3-c2ccccc2)CC1,0.0025,-22,9*,i,i,i,138*,0.4,104%*,+,KCNQ1 ephys val=i
CCn1c(/C=C/c2ccc(O)c(O)c2)nc2ccccc2c1=O,x,-17,7*,i,i,i,30*,0.52,i,i,
COc1ccc(NC(=O)NCCN2CCc3ccccc3C2)cc1,-2.4,-10,i,i,i,i,x,x,x,x,
SMILES,KCC2 mod,hERG rescue,KCNQ1 block,KCNQ1 act,KCNK9 inh,KCNK3 inh,KCNQ1 block val,CHO KCNQ1 ctr,KCNQ2 inh,KCNQ1 KCNE1 spec,others
O=C(Nc1cc(S(=O)(=O)N2CCOCC2)ccc1OCC(F)(F)F)C1=COCCO1,x,-19,i,i,i,i,x,x,x,x,
O=C(CSc1cn[nH]n1)Nc1cccc(C(=O)O)c1,x,-9,i,i,i,i,x,x,x,x,
CCOc1ccccc1C=NN1CCCCCC1,x,x,x,x,x,i,x,x,x,x,
S=C(NCc1cccs1)Nc1cc(Cl)cc(Cl)c1,x,-10,6*,i,i,i,34*,0.54,78%*,i,
O=c1[nH]c(=O)n(-c2ccc(F)cc2)c2c1C(C(F)(F)F)(C(F)(F)F)N=C(c1ccc(F)cc1)N2,-1,-10,6*,i,i,i,57*,0.52,64%*,i,
Cc1ccc(S(=O)(=O)NCc2ccncc2)c(C)c1C,-0.0083,-20,7*,i,i,i,56*,0.51,i,i,
O=C(COC(=O)[C@@H]1CCCN1C(=O)c1cccs1)Nc1ccc(F)cc1[N+](=O)[O-],-1.4,-13,i,i,i,i,x,x,x,x,
CCOc1ccc(NC(=O)Nc2ccc3nsnc3c2)cc1,-0.57,-11,12*,i,i,i,27*,0.55,i,i,
O=C(Nc1ccccc1)Nc1nc(-c2ccc(F)c(F)c2)cs1,x,-6,6*,i,i,i,72*,0.47,84%*,82%*,
CCCCCOC(=O)c1ccc(OC(=O)c2cncc(Br)c2)cc1,-0.053,-3,i,i,i,i,x,x,x,x,
Cc1ccc(S(=O)(=O)NC2=NCN(C)CN2)cc1[N+](=O)[O-],x,-7,i,i,i,i,x,x,x,x,
O=C(/C=C/c1ccc(F)cc1)NC(=S)NNC(=O)[C@H]1C[C@@H]1c1ccccc1,x,-6,i,i,i,i,x,x,x,x,
